Reference: ChEMBL document CHEMBL3856209, “Novel pyrazolopyridine derivatives as potential angiogenesis inhibitors: Synthesis, biological evaluation and transcriptome-based mechanistic analysis” (Eur J Med Chem, 2016)
The source made the active and inactive calls. No cut-off for these calls is given here.

Columns and labels:
[1] = Effect on total VEGFR2 levels in VEGF-165-induced serum-starved HUVEC at 2 uM preincubated for 2 hrs followed by VEGF-165 induction measured after 5 mins by Western blot analysis; format: cell-based; conditions: human
Outline: (§1)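 Serum-starved HUVEC were given 2 µM compound or vehicle for 2 h, then VEGF-165 (50 ng/mL) or PBS for 5 min. Lysates with equal protein were run on SDS-PAGE and immunoblotted for phospho-VEGFR2 (Tyr951, 996, 1056, 1175), p-AKT Ser473, p-ERK1/2 and the total proteins. Detection was by ECL with densitometry. Phospho signals were normalized to total protein, n = 3.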

Mus musculus [2] = assay: Toxicity in C57BL/6 mouse allografted with mouse LLC cells assessed as effect on vital organs at 0.05 to 0.2 mg/kg, ip administered thrice a week for 2 weeks starting 24 hrs before tumor implantation by haematoxylin-eosin staining-based microscopic analysis; format: organism-based; conditions: in vivo
Outline: (§2)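 Male C57BL/6 mice, 6–8 weeks old, in groups of 5–6, received 5×10^5 LLC cells sc in the right flank. Compound (0.05–0.2 mg/kg) or DMSO vehicle was given ip thrice weekly for 2 weeks, starting 24 h before implantation. Mice were weighed and examined clinically every other day. At end-point, kidney, lung, spleen, liver and heart sections were H&E-stained and examined microscopically.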

[3] = target: Vascular endothelial growth factor receptor 2 (Homo sapiens) (UniProt P35968); assay: Inhibition of VEGF-165-induced VEGFR2 autophosphorylation at Tyr1175 in serum-starved HUVEC at 2 uM preincubated for 2 hrs followed by VEGF-165 induction measured after 5 mins by Western blot analysis; format: cell-based; outline: as §1
HUVEC [4] = assay: Effect on KIF20A gene expression in serum-starved HUVEC after 6 hrs by microarray analysis relative to control; format: functional, Homo sapiens
Outline: (§3)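 Confluent, serum-starved HUVEC (pooled from 3–5 donors, passage ≤4) treated with 2 μM compound or vehicle with 2.5% FBS for 6 h or 24 h. Total RNA hybridized to Illumina Human-HT12 arrays. Data were background-corrected, vst-transformed and rsn-normalized. Hits called by moderated paired t-test versus DMSO-treated cells, p < 0.05 and log2 fold change >|0.5|.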

Lewis lung carcinoma = assay: Antitumor activity against mouse LLC cells allografted in C57BL/6 mouse assessed as tumor growth inhibition at 0.2 mg/kg, ip administered thrice a week for 2 weeks starting 24 hrs before tumor implantation measured every other day of compound dosing by electronic caliper-based method; format: functional, organism-based
Outline: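 Male 6–8 week C57BL/6 mice (groups of 5–6) inoculated sc in the right flank with 5×10^5 LLC cells. Compound (0.2 mg/kg) or DMSO vehicle given ip thrice weekly for 2 weeks, starting 24 h before implantation. Tumors measured by caliper every other day. At end-point, anti-CD31 IHC (1:100) of tumor sections, with immunoreactive cells counted in six high-power fields.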

HUVEC [5] = assay: Effect on KIF20A gene expression in serum-starved HUVEC after 24 hrs by microarray analysis relative to control; format: functional, Homo sapiens; outline: as §3
HUVEC [6] = assay: Effect on RNU1-3 gene expression in serum-starved HUVEC after 6 hrs by microarray analysis relative to control; format: functional, Homo sapiens
Outline: (§4)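 Serum-starved confluent HUVEC (pooled from 3–5 donors, passage ≤4) were treated with 2 μM compound or vehicle in 2.5% FBS for 6 h or 24 h, and total RNA was isolated. Hybridization was on Illumina Human-HT12. Data were processed with bgAdjust, vst and rsn normalization. Changes versus DMSO were called by moderated paired t-test at p < 0.05 and |log2 fold change| > 0.5.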

HUVEC [7] = assay: Inhibition of VEGF-165-induced HUVEC chemotactic migration at 0.2 to 2 uM after 6 hrs by transwell assay; format: functional, cell-based; conditions: Homo sapiens
Outline: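 Serum-starved HUVEC were pre-treated overnight with compound or vehicle in 5% FBS medium. Cells were then seeded at 6×10^4 per upper Transwell chamber (8 µm pores) and migrated for 6 h toward VEGF-165 (50 ng/mL) or starvation medium. Migrated cells were ethanol-fixed, stained with H&E and counted in five fields per well. Results are % of control from at least two independent experiments.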

HUVEC [8] = assay: Effect on RNU1-3 gene expression in serum-starved HUVEC after 24 hrs by microarray analysis relative to control; format: functional, Homo sapiens; outline: as §4
Mus musculus [9] = assay: Toxicity in C57BL/6 mouse allografted with mouse LLC cells at 0.05 to 0.2 mg/kg, ip administered thrice a week for 2 weeks starting 24 hrs before tumor implantation by clinical test; format: organism-based; conditions: in vivo; outline: as §2
[10] = target: Vascular endothelial growth factor receptor 2 (Homo sapiens) (UniProt P35968); assay: Inhibition of VEGF-165-induced VEGFR2 autophosphorylation in serum-starved HUVEC assessed as decrease in AKT phosphorylation at 2 uM preincubated for 2 hrs followed by VEGF-165 induction measured after 5 mins by Western blot analysis; format: cell-based; outline: as §1
HUVEC [11] = assay: Antimigratory activity in HUVEC at 0.2 to 2 uM after 6 hrs in presence of 5% fetal bovine serum by transwell assay; format: functional, cell-based; conditions: Homo sapiens
Outline: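 Serum-starved confluent HUVEC pre-treated overnight with compound or vehicle in 5% FBS medium. Then placed in the upper chamber of 8 µm-pore Transwells (6×10^4 cells/well) and allowed to migrate 6 h toward 5% FBS or starvation medium. Migrated cells fixed, H&E stained, and counted in five fields/well; expressed as % of control; replicates from two independent experiments.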

HUVEC [12] = assay: Inhibition of total protein tyrosine kinase activity in serum-starved HUVEC at 1 to 4 uM after 2 hrs; format: cell-based; conditions: Homo sapiens
[13] = Antiproliferative activity against human EAhy926 cells assessed as decrease in cell viability after 24 to 48 hrs in presence of 2.5% fetal bovine serum by MTT assay; format: functional, cell-based; conditions: EA.hy 926
Outline: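 EA.hy926 in DMEM with 2.5% FBS exposed 48 h to serial 1:2 compound dilutions spanning 0.125–50 μM. Viable cells measured by MTT (0.5 mg/mL, 4 h, A595/630 nm). IC50 (mean ± SEM) fitted by non-linear regression from eight or more points.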

[14] = target: Vascular endothelial growth factor receptor 2 (Homo sapiens) (UniProt P35968); assay: Inhibition of VEGF-165-induced VEGFR2 autophosphorylation in serum-starved HUVEC assessed as decrease in ERK1/2 phosphorylation at 2 uM preincubated for 2 hrs followed by VEGF-165 induction measured after 5 mins by Western blot analysis; format: cell-based; outline: as §1
HUVEC [15] = assay: Effect on GNG12 gene expression in serum-starved HUVEC after 24 hrs by microarray analysis relative to control; format: functional, Homo sapiens; outline: as §3
EA.hy 926 = assay: Antiproliferative activity against human EAhy926 cells assessed as decrease in cell viability at 0.2 to 2 uM after 24 to 48 hrs in presence of 2.5% fetal bovine serum by MTT assay; format: functional, cell-based
Outline: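 EA.hy926 seeded at 4×10^3/well, adhered 24 h, and starved 4 h in 0.25% BSA medium. Then treated with compound or 0.1% v/v DMSO in medium with 2.5% FBS for 48 h. MTT 0.5 mg/mL for 4 h, A595 with 630 nm correction, cell number from a standard curve. Expressed as % of DMSO control; replicates from two independent experiments.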

Chain of Vascular endothelial growth factor receptor 2 (Homo sapiens) (P35968 whole entry): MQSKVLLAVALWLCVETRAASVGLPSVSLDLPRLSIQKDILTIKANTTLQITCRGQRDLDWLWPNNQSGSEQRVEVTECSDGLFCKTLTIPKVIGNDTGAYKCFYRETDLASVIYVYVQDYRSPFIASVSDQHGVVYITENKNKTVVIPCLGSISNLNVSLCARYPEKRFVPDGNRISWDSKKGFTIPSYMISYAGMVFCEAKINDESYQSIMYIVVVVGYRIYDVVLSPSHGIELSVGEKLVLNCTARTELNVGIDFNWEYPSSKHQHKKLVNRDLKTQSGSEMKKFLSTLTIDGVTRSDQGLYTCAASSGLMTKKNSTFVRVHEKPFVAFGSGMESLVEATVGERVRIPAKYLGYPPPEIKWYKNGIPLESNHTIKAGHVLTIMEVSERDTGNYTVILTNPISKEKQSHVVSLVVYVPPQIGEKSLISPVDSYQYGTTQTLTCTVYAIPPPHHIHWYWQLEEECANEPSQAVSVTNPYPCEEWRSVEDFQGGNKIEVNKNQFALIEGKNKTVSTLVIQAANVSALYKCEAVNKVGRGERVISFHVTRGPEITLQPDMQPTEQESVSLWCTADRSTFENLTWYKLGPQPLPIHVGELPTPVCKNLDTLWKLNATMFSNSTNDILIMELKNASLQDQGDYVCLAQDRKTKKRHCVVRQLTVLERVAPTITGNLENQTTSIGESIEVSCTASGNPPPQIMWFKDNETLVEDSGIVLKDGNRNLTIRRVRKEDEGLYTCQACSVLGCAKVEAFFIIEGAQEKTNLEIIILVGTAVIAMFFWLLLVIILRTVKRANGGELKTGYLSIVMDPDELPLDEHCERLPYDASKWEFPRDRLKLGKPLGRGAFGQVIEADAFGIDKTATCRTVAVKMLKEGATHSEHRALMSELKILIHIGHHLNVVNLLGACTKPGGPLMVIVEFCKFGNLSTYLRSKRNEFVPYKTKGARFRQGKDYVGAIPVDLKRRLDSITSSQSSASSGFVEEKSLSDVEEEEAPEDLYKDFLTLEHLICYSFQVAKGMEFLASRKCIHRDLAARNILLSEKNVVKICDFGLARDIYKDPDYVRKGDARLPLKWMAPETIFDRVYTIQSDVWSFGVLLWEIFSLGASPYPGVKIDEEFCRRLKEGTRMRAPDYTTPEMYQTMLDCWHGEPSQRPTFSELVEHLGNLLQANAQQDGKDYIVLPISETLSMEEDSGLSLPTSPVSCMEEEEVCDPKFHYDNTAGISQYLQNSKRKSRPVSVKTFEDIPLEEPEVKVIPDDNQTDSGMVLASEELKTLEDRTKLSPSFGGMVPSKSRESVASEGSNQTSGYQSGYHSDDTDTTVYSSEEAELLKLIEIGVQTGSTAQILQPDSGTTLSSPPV

inhibition [3]	inhibition [10]	inhibition (HUVEC [12])	inhibition [14]	SMILES	Activity [1]	Activity (Mus musculus [2])	log2FC (HUVEC [4])	TGI (Lewis lung carcinoma)	log2FC (HUVEC [5])	log2FC (HUVEC [6])	inhibition (HUVEC [7])	log2FC (HUVEC [8])	Activity (Mus musculus [9])	Activity (HUVEC [11])	IC50 [13]	log2FC (HUVEC [15])	Activity (EA.hy 926)
Active	Active	Active	Active	COc1ccc(Cn2nc(-c3ccccc3)c3cc(Cl)nc(N4CCNCC4)c32)cc1	Non-Toxic	Non-Toxic	-0.1005	Active	-0.5549	-0.5393	Active	-0.1906	Non-Toxic	Active	4.3 µM	0.2465	Active
Active	Active	Active	Active	COc1ccc(Cn2nc(-c3ccccc3)c3cc(Nc4ccc(N5CCN(C)CC5)cc4)nc(N4CCN(C)CC4)c32)cc1	Non-Toxic	Non-Toxic	-0.1216	Active	-0.9386	-0.5806	Active	0.1009	Non-Toxic	Active	7.2 µM	0.1566	Active
Active	Active	Active	Active	COc1ccc(Cn2nc(-c3ccccc3)c3cc(Nc4ccc(N5CCN(C)CC5)cc4)nc(N4CCNCC4)c32)cc1	Non-Toxic	Non-Toxic	-0.0473	Active	-0.5596	-0.5169	Active	0.1133	Non-Toxic	Active	12 µM	0.1458	Active
